Results from ChEMBL document CHEMBL1123330, “Synthesis and antitumor activities of unsymmetrically substituted 1,4-bis[(aminoalkyl)amino]anthracene-9,10-diones and related systems” (1986).
≈ marks a conversion by molar mass, not a printed value.

tested on: L1210; assay: In vitro inhibition of L1210 cell growth.; assay type: functional; settings: Mus musculus, read-out: ID50 (the source's name)
Method in brief: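 Murine L1210 leukemia cells grown in suspension in McCoy's 5A with 10% horse serum, glutamine, penicillin, streptomycin; 37 °C, 10% CO2. Compound in Me2SO added to 10^5 cells/tube to final 0.01, 0.1 and 10 μg/mL; 7 h continuous exposure.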

Structure (SMILES)	IC50
CN(C)CCCNc1ccc(NCCCCNC(=O)OCc2ccccc2)c2c1C(=O)c1ccccc1C2=O	0.29 µg/mL (≈ 0.549 µM)
CN(C)CCNc1ccc(NCCCCN)c2c1C(=O)c1ccccc1C2=O	0.0045 µg/mL (≈ 0.0118 µM)
COc1ccc(NCCN)c2c1C(=O)c1ccccc1C2=O	2.5 µg/mL (≈ 8.44 µM)
CC(=O)NCCCNc1ccc(NCCN(C)C)c2c1C(=O)c1ccccc1C2=O	0.4 µg/mL (≈ 0.979 µM)
CN(C)CCCNc1ccc(NCCCCN)c2c1C(=O)c1ccccc1C2=O	0.18 µg/mL (≈ 0.456 µM)
CC(=O)NCCCCCNc1ccc(NCCN(C)C)c2c1C(=O)c1ccccc1C2=O	2.3 µg/mL (≈ 5.27 µM)
CN(C)CCNc1ccc(NCCCCNC(=O)OCc2ccccc2)c2c1C(=O)c1ccccc1C2=O	0.88 µg/mL (≈ 1.71 µM)
COc1ccc(NCCCNC(C)=O)c2c1C(=O)c1ccccc1C2=O	> 10 µg/mL
CC(=O)NCCNc1ccc(NCCN(C)C)c2c1C(=O)c1ccccc1C2=O	2.05 µg/mL (≈ 5.2 µM)

Other lines, results leading:

IC50	Structure (SMILES)
> 10 µg/mL	COc1ccc(NCCNC(C)=O)c2c1C(=O)c1ccccc1C2=O
9 µg/mL (≈ 23.7 µM)	COc1ccc(NCCCCCNC(C)=O)c2c1C(=O)c1ccccc1C2=O
> 10 µg/mL	COc1ccc(NCCCCNC(=O)OCc2ccccc2)c2c1C(=O)c1ccccc1C2=O
> 10 µg/mL	COc1ccc(NCCCCNC(C)=O)c2c1C(=O)c1ccccc1C2=O
0.03 µg/mL (≈ 0.071 µM)	CC(=O)NCCCCNc1ccc(NCCN(C)C)c2c1C(=O)c1ccccc1C2=O
1.8 µg/mL (≈ 5.55 µM)	COc1ccc(NCCCCN)c2c1C(=O)c1ccccc1C2=O
0.05 µg/mL (≈ 0.136 µM)	CN(C)CCNc1ccc(NCCCN)c2c1C(=O)c1ccccc1C2=O
2.8 µg/mL (≈ 9.02 µM)	COc1ccc(NCCCN)c2c1C(=O)c1ccccc1C2=O
